AF4-AF9 inh – inhibitors of AF4 peptide binding to AF9, primary screen, biochemical, AlphaScreen, biotin-AF4 peptide, FLAG-AF9, single point; Protein AF-9 (Homo sapiens), P42568; inhibition, % at 10 µM; actives 0.47% (n = 350,000); AID 651704, 2012;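 active = every replicate reaching a set inhibition limit, whatever the replicate mean, cut at about 25% in these data; inconclusive = mean inhibition reaches that limit but some replicates miss it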
Target sequence (P42568 whole entry, looked up): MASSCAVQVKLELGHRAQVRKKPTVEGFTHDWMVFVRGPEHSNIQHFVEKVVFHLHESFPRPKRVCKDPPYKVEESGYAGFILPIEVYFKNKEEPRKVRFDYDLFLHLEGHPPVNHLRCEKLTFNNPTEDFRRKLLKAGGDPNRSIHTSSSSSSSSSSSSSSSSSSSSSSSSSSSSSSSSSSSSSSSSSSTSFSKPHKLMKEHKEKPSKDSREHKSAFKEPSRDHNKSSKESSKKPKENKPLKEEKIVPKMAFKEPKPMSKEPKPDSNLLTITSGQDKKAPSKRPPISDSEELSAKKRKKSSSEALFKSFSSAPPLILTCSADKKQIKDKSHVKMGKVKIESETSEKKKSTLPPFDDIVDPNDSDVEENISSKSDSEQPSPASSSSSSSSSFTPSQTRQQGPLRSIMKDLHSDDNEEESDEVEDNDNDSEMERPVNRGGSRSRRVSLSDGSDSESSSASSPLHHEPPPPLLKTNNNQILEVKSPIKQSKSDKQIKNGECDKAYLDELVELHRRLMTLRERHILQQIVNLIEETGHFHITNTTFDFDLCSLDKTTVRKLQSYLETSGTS
ARNT TACC3 PPI – disruptors of ARNT/TACC3 protein interaction, primary screen, biochemical, AlphaScreen, single concentration. Transforming acidic coiled-coil-containing protein 3 (Homo sapiens), Q9Y6A5. AlphaScreen His-ARNT PAS-B/GST-TACC3 binding, luminescence; TACC3 fragment carries E629A point mutation. inhibition, % at 9.99 µM. actives 0.66% (n = 390,000);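 active = mean inhibition of replicates at least 50% and at least half of replicates each reaching 50%; inconclusive = half or more replicates reach 50% but mean below 50%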
PDI inh – inhibitors of human PDI, primary screen, biochemical, turbidity, single point, plate reader; inhibition, % at 10 µM; actives 0.052% (n = 350,000); Protein disulfide-isomerase (Homo sapiens), P07237; PDI insulin aggregation turbidity, A650, 90 min;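 active = mean inhibition across replicates of 30% or more, whatever share of single replicates reach that level; inconclusive = mean inhibition below 30% while every single replicate reaches 30%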
FGF22 binding – binders of human FGF22 protein, primary screen, FGF22 synaptogenesis inhibitor project, biophysical, thermal shift, single point; recombinant FGF22 thermal shift, SYPRO orange fluorescence; percent of sucrose octasulfate shift, DMSO zero; activity (Tm shift, normalised), % at 9.99 µM; actives 1.5% (n = 340,000); AID 651658, 2012;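 active = mean Tm shift, scaled 0 neutral to 100 positive control, at about 1.3% or above, every replicate too, limit read from the data; inconclusive = no clear call, values can overlap the other calls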
Target sequence (Q9HCT0 whole entry, looked up): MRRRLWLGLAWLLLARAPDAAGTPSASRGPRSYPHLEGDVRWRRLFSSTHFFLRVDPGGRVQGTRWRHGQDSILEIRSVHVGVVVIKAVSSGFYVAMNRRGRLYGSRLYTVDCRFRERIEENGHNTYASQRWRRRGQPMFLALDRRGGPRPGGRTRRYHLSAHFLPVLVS
FN deposition inh – inhibitors of fibronectin matrix deposition, primary screen, AH1F cells, Alexa488-fibronectin fluorescence, plate reader. AH1F fibroblasts, overnight. inhibition, % at 12.6 µM. actives 0.086% (n = 350,000). AID 743247, 2014;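 active = mean inhibition across replicates of 30% or more, regardless of how many single replicates reach that level; inconclusive = mean under 30% yet at least half of replicates reach 30%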
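Material: AH1F fibroblasts assembling fluorescent fibronectin matrix; amount: 10000 AH1F cells/well; medium: DMEM, 2% serum; reagent: Alexa488-fibronectin, 24 nM final in well; dosing: single compound dose, delivered by pin transfer; incubation: 1 h adhesion, overnight exposure; detection: fluorescence after three HBSS washes, excitation 485 nm, emission 525 nm; measure: fibronectin deposition inhibition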
ERp5 inh – inhibitors of ERp5-driven insulin aggregation, primary screen, biochemical, turbidity, absorbance 650 nm, single point | actives 0.05% (n = 350,000) | AID 651711, 2012 | inhibition, % at 9.99 µM | 90 min | Protein disulfide-isomerase A6 (Homo sapiens), Q15084;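 active = mean replicate inhibition above about 25%, with every replicate also reaching it, limit read from the data, passing the limit was not always enough; inconclusive = only one of those two criteria met; inactive = neither criterion met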
Numbers stand for hits; 0 = inactive; ? = inconclusive; - = no result given. The list is not random: actives were taken first. Their share in the collection is about 2.1%.

SMILES | AF4-AF9 inh | ARNT TACC3 PPI | PDI inh | FGF22 binding | FN deposition inh | ERp5 inh
CC(C)[C@H]1C(=O)NCCC=CC[C@H](C)Oc2ccccc2C(=O)N1C (mixture of isomers) | - | - | - | - | 0 | -
COc1ccc(C(=O)NC(=S)NNC(=O)c2cnccn2)cc1 | - | 59 | 0 | - | - | -
CC1CCC(NC(=O)c2cccc(S(=O)(=O)N3CCOCC3)c2)CC1 (centres undefined) | 0 | - | 0 | 43 | 0 | 0
O=C(/C=C/c1ccco1)Nc1nc(-c2ccccc2)cs1 | 0 | 0 | 0 | 0 | 0 | 0
O=c1c2ccccc2sn1-c1cc(S(=O)(=O)N2CCOCC2)ccc1N1CCCC1 | - | 0 | 0 | - | 0 | -
C[C@H](CO)N1C[C@H](C)[C@@H](CN(C)C(=O)Nc2cccc3ccccc23)Oc2c(NC(=O)Nc3ccc4c(c3)OCO4)cccc2C1=O | 0 | - | - | 0 | - | 0
Cc1oc(-c2cccc(Cl)c2)nc1CS(=O)(=O)CC(=O)NCc1ccco1 | 0 | 0 | 0 | 1.5 | 0 | 0
CC(=O)N(C)C[C@H]1Oc2cc(-c3ccncc3)ccc2S(=O)(=O)N([C@@H](C)CO)C[C@H]1C | 0 | 0 | - | 0 | 0 | 0
CCc1ccc(CNC(=O)c2nn(C)c3c2CS(=O)(=O)c2ccccc2-3)cc1 | 0 | 0 | 0 | 68 | 0 | 0
CC(C)n1c(=O)c2ccccc2n1Cc1cn(-c2ccccc2)nn1 | 0 | - | - | 0 | 0 | 0
O=C(CN1CC(=O)Nc2ccccc21)Nc1ccc(F)c(F)c1 | 0 | 0 | 0 | 43 | 0 | 0
Cc1ccc(S(=O)(=O)N(C)C[C@H]2OCCCC[C@H](C)Oc3ccc(NS(=O)(=O)c4ccc(Cl)cc4)cc3C(=O)N([C@@H](C)CO)C[C@@H]2C)cc1 | 0 | 0 | - | 0 | 0 | 0
O=C(CN1CC(=O)Nc2ccccc21)NCCc1ccc(Cl)cc1Cl | 0 | 0 | 0 | 44 | 0 | 0
COc1ccc(NC(=O)Nc2ccc3c(c2)C(=O)N([C@@H](C)CO)C[C@H](C)[C@H](CN(C)C(=O)c2ccccc2)OCCCC[C@H](C)O3)cc1 | 0 | 0 | - | 1.4 | - | 0
C[C@@H]1CN([C@@H](C)CO)C(=O)c2cccc(NS(C)(=O)=O)c2O[C@@H]1CN(C)S(=O)(=O)c1ccccc1 | 0 | 0 | - | 0 | - | 0
CC(=O)Nc1cc2c(cc1Cl)Cc1cc(Cl)ccc1-2 | 0 | 0 | 0 | 43.3 | 0 | 0
O=C(C1CCCC1)N1CC(=O)N2[C@H](C1)[C@H](c1ccc(C#CC3CCCC3)cc1)[C@@H]2CO | 0 | - | - | - | - | 0
O=C(N[C@H]1C=C[C@H](CC(=O)N2CCOCC2)O[C@@H]1CO)c1ccc2c(c1)OCO2 | 0 | 0 | - | 0 | - | 0
CN(CC(=O)O)Cc1oc(CO)cc(=O)c1O | 0 | 0 | 0 | 44 | 0 | 0
CN=C(N)NCCC[C@H](N)C(=O)O | 0 | 0 | 0 | 0 | 0 | 0
Cc1ccc(S(=O)(=O)N(C)C[C@H]2Oc3c(NC(=O)CCCCCC(=O)Nc4ccccc4N)cccc3C(=O)N([C@@H](C)CO)C[C@H]2C)cc1 | 0 | - | - | 0 | - | 0
CCC(=O)c1ccc(OCC(=O)N2CCCC2)c(OC)c1 | 0 | 0 | 0 | 44 | 0 | 0
C[C@@H]1CN([C@H](C)CO)C(=O)c2cc(NC(=O)c3ccncc3)ccc2O[C@@H](C)CCCCO[C@H]1CN(C)C(=O)Nc1ccccc1 | 0 | 0 | - | - | 0 | 0
CCNC(=O)Nc1ccc2c(c1)C(=O)N(C)[C@H]1CC[C@@H](CC(=O)NCc3ccccc3F)O[C@@H]1CO2 | 0 | 0 | - | - | 0 | 0
COc1ccc(N2c3ccccc3CN(Cc3ccccc3)CC2Cc2cc(OC)c(OC)c(OC)c2)cc1 (centres undefined) | 0 | - | 0 | 44 | 0 | 0
SMILES | AF4-AF9 inh | ARNT TACC3 PPI | PDI inh | FGF22 binding | FN deposition inh | ERp5 inh
Cc1ccc(C2=C/C(=C/c3cccnc3)C(=O)O2)c(C)c1 | 0 | 0 | 0 | 44 | 0 | 0
O=C(/C=C/c1ccco1)Nc1nc(-c2ccccn2)cs1 | 0 | 65 | 0 | 0 | 0 | 0
Cc1noc(C)c1NC(=O)N(C)C[C@@H]1OCCCC[C@@H](C)Oc2ccc(NS(C)(=O)=O)cc2C(=O)N([C@@H](C)CO)C[C@H]1C | - | 0 | - | 0 | - | -
CC(C)NC(=O)Nc1ccc2c(c1)C(=O)N([C@H](C)CO)C[C@@H](C)[C@@H](CN(C)Cc1ccc(C(=O)O)cc1)OCCCC[C@H](C)O2 | 0 | 0 | - | 0 | 0 | 0
O=C(O)Cc1ccc(NC(=O)Nc2ccc(Br)cc2)cc1 | 0 | 0 | 0 | 0 | 0 | 0
CCOC(=O)c1cnc2ccc(OC)cc2c1Nc1ccc(N2CCN(C)CC2)cc1 | 41.1 | 0 | 0 | 0 | 0 | 0
CC(C)C#Cc1ccc2c(c1)O[C@@H](CN(C)C)[C@@H](C)CN([C@@H](C)CO)S2(=O)=O | 0 | 0 | - | 0 | - | 0
Cc1nn(C)cc1C(C(=O)NC1CCCCC1)N(CCc1ccccc1)C(=O)c1cnccn1 (centres undefined) | 0 | - | 0 | 43.3 | 0 | 0
O=C(CCc1n[nH]c(=O)[nH]c1=O)Nc1cccc([N+](=O)[O-])c1 | 0 | - | 0 | 44 | 0 | 0
CN(C)C(=O)c1ccc(-c2ccccc2[C@H]2[C@@H](CO)N(C(=O)C3CCCC3)[C@H]2C#N)cc1 | 0 | - | - | - | 0 | 0
Cc1cc(C)n(-c2cccc(CN(C)Cc3nc(-c4cnccn4)no3)c2)n1 | 0 | 0 | 0 | 44 | 0 | 0
O=C(Cn1c(=O)oc2cc(S(=O)(=O)N3CCCC3)ccc21)N1CCCC1 | 28 | 0 | 0 | 0 | 0 | 0
COc1ccc(N=Nc2cc(C)c(O)c(CN3CCCCC3)c2)cc1 | 54 | 0 | 0 | 0 | 0 | 0
N/C(=N\OC(=O)COc1cc(Cl)c(Cl)cc1Cl)c1ccncc1 | 0 | - | - | 43.1 | 0 | 0
CC(C)(C)NC(=O)NC(=O)CN1CCCCC1 | 0 | 0 | 0 | 43 | 0 | 0
COc1cc(/C=N/NC(=O)C(=O)NCC2CCCO2)ccc1OCC(=O)N1CCOCC1 (centres undefined) | 0 | 0 | 0 | 44 | 0 | 0
CC(C)CC1NC(=O)N(CC(=O)Nc2ccccc2-c2ccccc2)C1=O (centres undefined) | 0 | 0 | 0 | 0 | - | 0
Nc1ccc(C2=Nc3cccc4cccc(c34)N2)cc1 | 0 | 0 | 0 | 43.4 | 0 | 0
CCS(=O)(=O)Nc1ccc2c(c1)C(=O)N(C)C[C@@H](OC)[C@H](C)CN(C(=O)COC)[C@H](C)CO2 | 0 | 0 | - | - | 0 | 0
COc1ccc(-c2nnc(NC(=O)C3=COCCO3)o2)cc1 | 0 | 46.3 | 0 | 0 | 0 | 0
O=C(C1CCC1)N1CCCCN2[C@@H](CO)[C@H](c3ccc(C#CC4CCCC4)cc3)[C@@H]2C1 | 0 | 0 | - | 0 | - | 0
O=C(Nc1nnc(C2=COCCO2)o1)c1ccc([N+](=O)[O-])cc1 | 0 | 41.5 | 0 | 0 | 0 | 0
O=c1[nH]c2ccccc2c2ccc(Cl)cc12 | 0 | 0 | 0 | 0 | 0 | 0
